# Data reported in ChEMBL document CHEMBL2086252, “Syntheses and evaluation of anticonvulsant activity of novel branched alkyl carbamates” (J Med Chem, 2012).
# The source made the active and inactive calls. The rule behind the calls is not given here.
# What was measured:
# Rattus norvegicus [1] = assay: Anticonvulsant activity in po dosed Sprague-Dawley albino rat assessed as protection against subcutaneous metrazol-induced seizures; format: functional
# Method in brief: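 Quantitative testing: rats dosed orally or ip in MES and scMet tests, and mice dosed ip, including the 6 Hz (32 mA) psychomotor seizure test. ED50 and TD50 were reported in mg/kg with ranges in parentheses. Protective index was calculated as TD50/ED50.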
# Mus musculus [2] = assay: Anticonvulsant activity in albino CF1 mouse assessed as protection against subcutaneous metrazol-induced seizures at 30 mg/kg, ip after 0.5 hrs; format: functional, organism-based; parameters: dose 30 mg/kg
# Method in brief: (§1)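 Mice dosed ip at 30, 100 or 300 mg/kg, then tested 0.5 h and 4 h after administration in the MES or scMet test. Protection was recorded as animals protected over animals tested. Neurotoxicity was recorded as motor impairment or sedation, as animals affected over animals tested.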
# Mus musculus [3] = assay: Anticonvulsant activity in albino CF1 mouse assessed as protection against subcutaneous metrazol-induced seizures at 100 mg/kg, ip after 0.5 hrs; format: functional, organism-based; parameters: dose 100 mg/kg; method in brief: as §1
# Mus musculus [4] = assay: Anticonvulsant activity in albino CF1 mouse assessed as protection against subcutaneous metrazol-induced seizures at 300 mg/kg, ip after 0.5 hrs; format: functional, organism-based; parameters: dose 300 mg/kg; method in brief: as §1
# Mus musculus [5] = assay: Anticonvulsant activity in albino CF1 mouse assessed as protection against subcutaneous metrazol-induced seizures at 30 mg/kg, ip after 4 hrs; format: functional, organism-based; parameters: dose 30 mg/kg; method in brief: as §1
# Mus musculus [6] = assay: Anticonvulsant activity in albino CF1 mouse assessed as protection against subcutaneous metrazol-induced seizures at 100 mg/kg, ip after 4 hrs; format: functional, organism-based; parameters: dose 100 mg/kg; method in brief: as §1
# Mus musculus [7] = assay: Anticonvulsant activity in albino CF1 mouse assessed as protection against subcutaneous metrazol-induced seizures at 300 mg/kg, ip after 4 hrs; format: functional, organism-based; parameters: dose 300 mg/kg; method in brief: as §1
# Mus musculus [8] = assay: Anticonvulsant activity in albino CF1 mouse assessed as protection against maximal electroshock-induced seizures at 30 mg/kg, ip after 0.5 hrs; format: functional, organism-based; parameters: dose 30 mg/kg; method in brief: as §1
# Mus musculus [9] = assay: Anticonvulsant activity in albino CF1 mouse assessed as protection against maximal electroshock-induced seizures at 300 mg/kg, ip after 0.5 hrs; format: functional, organism-based; parameters: dose 300 mg/kg; method in brief: as §1
# Mus musculus [10] = assay: Anticonvulsant activity in albino CF1 mouse assessed as protection against maximal electroshock-induced seizures at 30 mg/kg, ip after 4 hrs; format: functional, organism-based; parameters: dose 30 mg/kg; method in brief: as §1
# Mus musculus [11] = assay: Anticonvulsant activity in albino CF1 mouse assessed as protection against maximal electroshock-induced seizures at 100 mg/kg, ip after 4 hrs; format: functional, organism-based; parameters: dose 100 mg/kg; method in brief: as §1
# Mus musculus [12] = assay: Anticonvulsant activity in albino CF1 mouse assessed as protection against maximal electroshock-induced seizures at 300 mg/kg, ip after 4 hrs; format: functional, organism-based; parameters: dose 300 mg/kg; method in brief: as §1
# Mus musculus [13] = assay: Neurotoxicity in albino CF1 mouse assessed as minimal motor impairment at 30 mg/kg, ip after 0.5 hrs by rotarod test; format: toxicity, organism-based; parameters: dose 30 mg/kg, route intraperitoneal; details: in vivo; method in brief: as §1
# Mus musculus [14] = assay: Neurotoxicity in albino CF1 mouse assessed as minimal motor impairment at 300 mg/kg, ip after 0.5 hrs by rotarod test; format: toxicity, organism-based; parameters: dose 300 mg/kg, route intraperitoneal; details: in vivo; method in brief: as §1
# Mus musculus [15] = assay: Neurotoxicity in albino CF1 mouse assessed as minimal motor impairment at 30 mg/kg, ip after 4 hrs by rotarod test; format: toxicity, organism-based; parameters: dose 30 mg/kg, route intraperitoneal; details: in vivo; method in brief: as §1
# Mus musculus [16] = assay: Neurotoxicity in albino CF1 mouse assessed as minimal motor impairment at 100 mg/kg, ip after 4 hrs by rotarod test; format: toxicity, organism-based; parameters: dose 100 mg/kg, route intraperitoneal; details: in vivo; method in brief: as §1
# Mus musculus [17] = assay: Neurotoxicity in albino CF1 mouse assessed as minimal motor impairment at 300 mg/kg, ip after 4 hrs by rotarod test; format: toxicity, organism-based; parameters: dose 300 mg/kg, route intraperitoneal; details: in vivo; method in brief: as §1
# Rattus norvegicus [18] = assay: Anticonvulsant activity in Sprague-Dawley albino rat assessed as protection against maximal electroshock-induced seizures at 30 mg/kg, po after 15 mins; format: functional, organism-based; parameters: dose 30 mg/kg
# Method in brief: (§2)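 Rats dosed orally. Anti-MES protection was scored as animals protected over animals tested at each time after dosing. Neurotoxicity was scored as motor impairment or sedation, as animals affected over animals tested.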
# Rattus norvegicus [19] = assay: Anticonvulsant activity in Sprague-Dawley albino rat assessed as protection against maximal electroshock-induced seizures at 30 mg/kg, po after 30 mins; format: functional, organism-based; parameters: dose 30 mg/kg; method in brief: as §2
# Rattus norvegicus [20] = assay: Anticonvulsant activity in Sprague-Dawley albino rat assessed as protection against maximal electroshock-induced seizures at 30 mg/kg, po after 1 hr; format: functional, organism-based; parameters: dose 30 mg/kg; method in brief: as §2
# Rattus norvegicus [21] = assay: Anticonvulsant activity in Sprague-Dawley albino rat assessed as protection against maximal electroshock-induced seizures at 30 mg/kg, po after 2 hrs; format: functional, organism-based; parameters: dose 30 mg/kg; method in brief: as §2
# Rattus norvegicus [22] = assay: Anticonvulsant activity in Sprague-Dawley albino rat assessed as protection against maximal electroshock-induced seizures at 30 mg/kg, po after 4 hrs; format: functional, organism-based; parameters: dose 30 mg/kg; method in brief: as §2
# Rattus norvegicus [23] = assay: Neurotoxicity in Sprague-Dawley albino rat assessed as minimal motor impairment at 30 mg/kg, po by rotarod test; format: toxicity, organism-based; parameters: dose 30 mg/kg, route oral; details: in vivo; method in brief: as §2
# Rattus norvegicus [24] = assay: Anticonvulsant activity in Sprague-Dawley albino rat assessed as protection against pilocarpine-induced status epilepticus at 65 mg/kg, ip; format: functional, organism-based; parameters: dose 65 mg/kg
# Method in brief: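 Pilocarpine status epilepticus model in rats. Number and severity of convulsive seizures were observed behaviourally.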
# Rattus norvegicus [25] = assay: Neurotoxicity in pilocarpine-induced status epilepticus Sprague-Dawley albino rat model assessed as minimal motor impairment at 100 mg/kg, ip after 0.25 hr by rotarod test; format: toxicity, organism-based; parameters: dose 100 mg/kg, route intraperitoneal; details: in vivo
# Rattus norvegicus [26] = assay: Neurotoxicity in pilocarpine-induced status epilepticus Sprague-Dawley albino rat model assessed as minimal motor impairment at 300 mg/kg, ip after 0.25 hr by rotarod test; format: toxicity, organism-based; parameters: dose 300 mg/kg, route intraperitoneal; details: in vivo
# Method in brief: (§3)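 Rat pilocarpine status epilepticus model: test carbamate given at 0 or 30 min after the first observed Racine stage 3 motor seizure, which marks SE onset. Neurotoxicity was scored within the same model.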
# Rattus norvegicus [27] = assay: Neurotoxicity in pilocarpine-induced status epilepticus Sprague-Dawley albino rat model assessed as minimal motor impairment at 30 mg/kg, ip after 0.25 hr by rotarod test; format: toxicity, organism-based; parameters: dose 30 mg/kg, route intraperitoneal; details: in vivo; method in brief: as §3
# Rattus norvegicus [28] = assay: Neurotoxicity in pilocarpine-induced status epilepticus Sprague-Dawley albino rat model assessed as minimal motor impairment at 100 mg/kg, ip after 0.5 hrs by rotarod test; format: toxicity, organism-based; parameters: dose 100 mg/kg, route intraperitoneal; details: in vivo
# Rattus norvegicus [29] = assay: Neurotoxicity in pilocarpine-induced status epilepticus Sprague-Dawley albino rat model assessed as minimal motor impairment at 300 mg/kg, ip after 0.5 hrs by rotarod test; format: toxicity, organism-based; parameters: dose 300 mg/kg, route intraperitoneal; details: in vivo; method in brief: as §3
# Rattus norvegicus [30] = assay: Neurotoxicity in pilocarpine-induced status epilepticus Sprague-Dawley albino rat model assessed as minimal motor impairment at 30 mg/kg, ip after 0.5 hrs by rotarod test; format: toxicity, organism-based; parameters: dose 30 mg/kg, route intraperitoneal; details: in vivo; method in brief: as §3
# Rattus norvegicus [31] = assay: Neurotoxicity in pilocarpine-induced status epilepticus Sprague-Dawley albino rat model assessed as minimal motor impairment at 100 mg/kg, ip after 1 hr by rotarod test; format: toxicity, organism-based; parameters: dose 100 mg/kg, route intraperitoneal; details: in vivo
# Rattus norvegicus [32] = assay: Neurotoxicity in pilocarpine-induced status epilepticus Sprague-Dawley albino rat model assessed as minimal motor impairment at 30 mg/kg, ip after 1 hr by rotarod test; format: toxicity, organism-based; parameters: dose 30 mg/kg, route intraperitoneal; details: in vivo; method in brief: as §3
# Rattus norvegicus [33] = assay: Neurotoxicity in pilocarpine-induced status epilepticus Sprague-Dawley albino rat model assessed as minimal motor impairment at 100 mg/kg, ip after 2 hrs by rotarod test; format: toxicity, organism-based; parameters: dose 100 mg/kg, route intraperitoneal; details: in vivo
# Rattus norvegicus [34] = assay: Neurotoxicity in pilocarpine-induced status epilepticus Sprague-Dawley albino rat model assessed as minimal motor impairment at 300 mg/kg, ip after 2 hrs by rotarod test; format: toxicity, organism-based; parameters: dose 300 mg/kg, route intraperitoneal; details: in vivo; method in brief: as §3
# Rattus norvegicus [35] = assay: Neurotoxicity in pilocarpine-induced status epilepticus Sprague-Dawley albino rat model assessed as minimal motor impairment at 30 mg/kg, ip after 2 hrs by rotarod test; format: toxicity, organism-based; parameters: dose 30 mg/kg, route intraperitoneal; details: in vivo; method in brief: as §3
# Rattus norvegicus [36] = assay: Neurotoxicity in pilocarpine-induced status epilepticus Sprague-Dawley albino rat model assessed as minimal motor impairment at 100 mg/kg, ip after 4 hrs by rotarod test; format: toxicity, organism-based; parameters: dose 100 mg/kg, route intraperitoneal; details: in vivo
# Rattus norvegicus [37] = assay: Neurotoxicity in pilocarpine-induced status epilepticus Sprague-Dawley albino rat model assessed as minimal motor impairment at 300 mg/kg, ip after 4 hrs by rotarod test; format: toxicity, organism-based; parameters: dose 300 mg/kg, route intraperitoneal; details: in vivo; method in brief: as §3
# Rattus norvegicus [38] = assay: Neurotoxicity in pilocarpine-induced status epilepticus Sprague-Dawley albino rat model assessed as minimal motor impairment at 30 mg/kg, ip after 4 hrs by rotarod test; format: toxicity, organism-based; parameters: dose 30 mg/kg, route intraperitoneal; details: in vivo; method in brief: as §3
smiles,measurement,setting,value
CCCC(CCC)C(=O)O [VALPROIC ACID],ED50,Rattus norvegicus [1],646 mg/kg
CCC(C)CCOC(N)=O (racemic),Activity,Mus musculus [2],inactive
same,Activity,Mus musculus [3],inactive
same,Activity,Mus musculus [4],inactive
same,Activity,Mus musculus [5],inactive
same,Activity,Mus musculus [6],inactive
same,Activity,Mus musculus [7],inactive
same,Activity,Mus musculus [8],inactive
same,Activity,Mus musculus [9],Active
same,Activity,Mus musculus [10],inactive
same,Activity,Mus musculus [11],inactive
same,Activity,Mus musculus [12],inactive
same,Activity,Mus musculus [13],Non-toxic
same,Activity,Mus musculus [14],Toxic
same,Activity,Mus musculus [15],Non-toxic
same,Activity,Mus musculus [16],Non-toxic
same,Activity,Mus musculus [17],Non-toxic
same,Activity,Rattus norvegicus [18],inactive
same,Activity,Rattus norvegicus [19],inactive
same,Activity,Rattus norvegicus [20],inactive
same,Activity,Rattus norvegicus [21],inactive
same,Activity,Rattus norvegicus [22],inactive
same,Activity,Rattus norvegicus [23],Non-toxic
same,Activity,Rattus norvegicus [24],Active
same,Activity,Rattus norvegicus [25],Toxic
same,Activity,Rattus norvegicus [26],Toxic
same,Activity,Rattus norvegicus [27],Non-toxic
same,Activity,Rattus norvegicus [28],Toxic
same,Activity,Rattus norvegicus [29],Toxic
same,Activity,Rattus norvegicus [30],Non-toxic
same,Activity,Rattus norvegicus [31],Non-toxic
same,Activity,Rattus norvegicus [32],Non-toxic
same,Activity,Rattus norvegicus [33],Non-toxic
same,Activity,Rattus norvegicus [34],Non-toxic
same,Activity,Rattus norvegicus [35],Non-toxic
same,Activity,Rattus norvegicus [36],Non-toxic
same,Activity,Rattus norvegicus [37],Non-toxic
same,Activity,Rattus norvegicus [38],Non-toxic
